According to paper PMC8095719 (Science translational medicine, 2020):
Like-named read-outs stand apart in the source and are kept apart here.

Key:
wild-type mice = test: MK-801–induced hyperlocomotion; type: in vivo, mouse; conditions: MK-801 0.3 mg/kg
Fmr1^−/y mice [1] = test: audiogenic seizure; type: in vivo, mouse; conditions: for AGS incidence, chronic dosing: 30 mg/kg ip daily for five days
Summary of the method: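 Male Fmr1−/y mice were housed on static racks to avoid auditory desensitisation. Doses were 30 mg/kg ip in 10% DMSO/45% PEG 400/45% saline. Acute: one injection 1–2 h before alarm exposure in a separate room. Chronic: four daily injections plus a fifth 1–2 h before testing. The mGluR5 antagonist comparator was given as three doses every 48 h. Incidence was compared by two-tailed Fisher's exact test.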

[2] = system: mouse hippocampal slices (CA1 fEPSP); conditions: previous studies; cited from earlier work
GSK3β [3] = conditions: cited from earlier work; for EC50: read-out: cellular EC50 against GSK3β, HEK293 cells
[4] = system: T668 of amyloid precursor protein (APP); test: Western blot of APP phosphorylation in dorsal hippocampus after in vivo dosing; set-up: species or system mouse; conditions: Fmr1^−/y mice, five days
β-catenin = test: Western blot of β-catenin in SH-SY5Y cultured cells; type: cell-based; conditions: 10 μM, 24 hours
[5] = plasma, CSF and brain pharmacokinetics in C57BL/6 mice; type: in vivo, mouse; conditions: 30 mg/kg ip; for brain entry after in vivo dosing: confirmed by hippocampal APP phosphorylation and LTD
Summary of the method: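 Male C57BL/6 mice received a single 30 mg/kg ip dose. Blood was taken into K2-EDTA from three mice per time point, and plasma was stored below −70°C. CSF and brain were sampled at 0.08, 0.5, 1, 2, 4, 8 and 24 h. Brains were rinsed in PBS pH 7.4 and homogenised in ice-cold PBS to three times brain weight before analysis.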

[6] = system: mouse hippocampal slices (CA1 fEPSP); test: NMDAR-dependent LTD and synaptic transmission in hippocampal slices; type: cell-based; conditions: for NMDAR-dependent LTD, acute application: wild-type hippocampal slices, 10 μM, LFS 900 pulses at 3 Hz
[7] = system: layer 5 of the visual cortex slices; test: evoked and spontaneous spiking in visual cortex slices; type: cell-based, mouse; conditions: 10 μM
Summary of the method: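 Visual cortex slices (350 μm) came from P16–P21 male WT and Fmr1−/y mice, cut in ice-cold sucrose solution. Recovery was 30 min at 32°C, then 2.5 h at room temperature in modified aCSF. White matter was stimulated with 0.2 ms pulses every 30 s at 35–80 μA, with extracellular recording in layer 5. Recording ran 30 min in vehicle (60 trials), then 30 min with 10 μM compound from 50 mM DMSO stock. Analysis was two-way repeated-measures ANOVA with Bonferroni post hoc.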

GSK3β [8] = conditions: cited from earlier work; for IC50: read-out: biochemical IC50 against GSK3β, reported values
mouse hippocampal slices = test: metabolic labeling of protein synthesis in hippocampal slices; type: cell-based
Summary of the method: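 Hippocampal slices (500 μm) came from male P28–P32 Fmr1−/y and WT littermates and were kept in oxygenated aCSF at 32.5°C. Compound was applied at 10 μM. Slices were labelled with [35S]Met/Cys for 30 min, then proteins were TCA-precipitated and counted by scintillation. Counts per minute per μg protein were normalised to the labelling aCSF and expressed as percent WT. Analysis was two-way ANOVA for genotype × treatment.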

Fmr1^−/y mice [9] = conditions: 30 mg/kg ip chronic, over 48 hours
[10] = system: CRMP2 phosphorylation (p-CRMP2); test: Western blot of CRMP2 phosphorylation in SH-SY5Y cultured cells; type: cell-based; conditions: 10 μM
[11] = system: mouse hippocampal slices (CA1 fEPSP); test: mGluR-dependent LTD; type: cell-based; conditions: DHPG 100 μM, 5 min
Fmr1^−/y mice [12] = conditions: cited from earlier work
GSK3α [13] = conditions: read-out: cellular EC50 against GSK3α; HEK293 cells; cited from earlier work
GSK3α [14] = conditions: read-out: biochemical IC50 against GSK3α; reported values; cited from earlier work
T514 of CRMP2 = test: Western blot of CRMP2 phosphorylation in dorsal hippocampus after in vivo dosing; set-up: species or system mouse; conditions: Fmr1^−/y mice, five days dosing
GSK3 = conditions: lithium treatment in patients with bipolar disorder; cited from earlier work
Fmr1^−/y mice [15] = conditions: chronic dietary treatment; cited from earlier work
[16] = Fmr1^−/y visual cortical slices
[17] = wild-type visual cortical slices
[18] = Fmr1^−/y mice, 30 mg/kg ip, 1 hour before stimulus
[19] = Fmr1^−/y hippocampal slices, 10 μM

Cc1nc(C#Cc2cccnc2)cs1 [MTEP, 3-[(2-methyl-1,3-thiazol-4-yl)ethynyl]-pyridine, reference compound]
effect of pretreatment on MK-801–induced hyperlocomotion (wild-type mice; 10 mg/kg ip): potentiated MK-801–induced hyperlocomotion

Cc1nc(C#Cc2ccnc(Cl)c2)c(C)n1-c1ccc(OC(F)(F)F)cc1 [CTEP, 2-chloro-4-((2,5-dimethyl-1-(4-(trifluoromethoxy)phenyl)-1H-imidazol-4-yl)ethynyl) pyridine, reference compound]
AGS incidence, acute dosing (Fmr1^−/y mice [1]; Fmr1^−/y mice, 2 mg/kg ip): significantly reduced the incidence of AGS | AGS protection after chronic dosing (Fmr1^−/y mice [1]; Fmr1^−/y mice, three consecutive doses over 5 days, 2 mg/kg ip): protection was completely lost

Cc1c[nH]c(-c2cnc(NCCNc3ccc(C#N)cn3)nc2-c2ccc(Cl)cc2Cl)n1 [CHIR99021]
NMDAR-dependent LTD [2]: reliably inhibit LTD

CC[C@]1(c2ccccc2)C2=CNNC2=NC2=C1C(=O)CC(C)(C)C2 [BRD0705, (S)-4-ethyl-7,7-dimethyl-4-phenyl-1,2,4,6,7,8-hexahydro-5H-pyrazolo[3,4-b]quinolin-5-one]
EC50 (GSK3β [3]): […] | IC50 (GSK3β [3]; read-out: cellular IC50 against GSK3β, HEK cells): […] | APP phosphorylation (T668) in dorsal hippocampus ([4]; 30 mg/kg ip QD): reduced APP phosphorylation | effect of pretreatment on MK-801–induced hyperlocomotion (wild-type mice; 30 mg/kg ip): had no effect on the behavioral response to MK-801 | effect on β-catenin (β-catenin): no effect on β-catenin | brain entry after in vivo dosing [5]: successfully entered the brain | NMDAR-dependent LTD, acute application [6]: blocked low-frequency stimulation–induced LTD | synaptic transmission ([6]; wild-type mice): no effect | number of evoked action potentials [7, 16]: significantly reduced the number of action potentials | number of spontaneous action potentials [7, 16]: significantly reduced the number of spontaneous action potentials | number of evoked action potentials [7, 17]: had no effect on WT visual cortical slices | IC50 (GSK3β [8]): […] | AGS incidence, chronic dosing (Fmr1^−/y mice [1]; Fmr1^−/y mice): no apparent loss of efficacy | AGS incidence, acute dosing (Fmr1^−/y mice [1]; [18]): significant reduction in seizure incidence | AGS incidence, acute dosing (Fmr1^−/y mice [1]; wild-type mice, 30 mg/kg ip): had no effect on seizure incidence | basal protein synthesis (mouse hippocampal slices; [19]): reduced elevated protein synthesis | CDPPB (mGluR5)-stimulated protein synthesis (mouse hippocampal slices; wild-type hippocampal slices, 10 μM, CDPPB 10 μM): blocked the elevation in protein synthesis | basal protein synthesis (mouse hippocampal slices; wild-type mice): no effect on basal protein synthesis | inhibitory avoidance memory acquisition and extinction (Fmr1^−/y mice [9]): exhibited normal memory acquisition and extinction | CRMP2 phosphorylation (p-CRMP2) [10]: decrease of CRMP2 phosphorylation | mGluR-dependent LTD ([11]; Fmr1^−/y hippocampal slices): blocked induction of LTD | mGluR-dependent LTD ([11]; wild-type hippocampal slices): blocked induction of LTD

O=C1Cc2c([nH]c3ccc(Br)cc23)-c2ccccc2N1 [kenpaullone]
NMDAR-dependent LTD [2]: reliably inhibit LTD

N#Cc1cccc(C(=O)Nc2cc(-c3ccccc3)nn2-c2ccccc2)c1 [CDPPB, 3-cyano-N-(1,3-diphenyl-1H-pyrazol-5-yl) benzamide, reference compound]
protein synthesis on mGluR5 stimulation (mouse hippocampal slices; wild-type hippocampal slices, 10 μM, versus vehicle): significantly increased protein synthesis

CC1(C)CC(=O)C2=C(C1)N=C1NNC(C3CC3)=C1[C@]2(C)c1ccccc1 [BRD0320, (S)-3-cyclopropyl-4,7,7-trimethyl-4-phenyl-1,2,4,6,7,8-hexahydro-5H-pyrazolo[3,4-b]quinolin-5-one]
effect on β-catenin (β-catenin): increase in β-catenin | AGS incidence, acute dosing (Fmr1^−/y mice [1]; [18]): ameliorates AGS incidence

Cc1cccc(C#Cc2ccccc2)n1 [MPEP]
suppression of AGS after chronic dosing (tolerance) (Fmr1^−/y mice [12]): greatly reduced after chronic dosing

O=C1NC(=O)C(c2ccccc2[N+](=O)[O-])=C1Nc1ccc(O)c(Cl)c1 [SB415286]
NMDAR-dependent LTD [2]: reliably inhibit LTD

CC(C)(C)CC1=C2C(=NC3=C(C(=O)CC(C)(C)C3)[C@@]2(C)c2ccccc2)NN1 [BRD3731, (S)-4,7,7-trimethyl-3-neopentyl-4-phenyl-1,2,4,6,7,8-hexahydro-5H-pyrazolo[3,4-b]quinolin-5-one]
EC50 (GSK3β [3]): 3.3 µM | APP phosphorylation (T668) in dorsal hippocampus ([4]; 30 mg/kg ip QD): reduced APP phosphorylation | EC50 (GSK3α [13]): > 20 µM | effect on β-catenin (β-catenin): no effect on β-catenin | time of peak brain concentration after injection [5]: 60 min | brain entry after in vivo dosing [5]: successfully entered the brain | NMDAR-dependent LTD ex vivo after chronic dosing in vivo ([6]; 30 mg/kg ip daily for five days, slices 1 hour after last injection): inhibited NMDAR-dependent LTD | NMDAR-dependent LTD, acute application [6]: strongly inhibited LTD | IC50 (GSK3α [14]): 0.215 µM | number of evoked action potentials [7, 16]: did not alter activity | number of spontaneous action potentials [7, 16]: does not reduce spontaneous hyperactivity | number of evoked action potentials [7, 17]: did not alter activity | selectivity for GSK3β (GSK3β [8]; purified enzymes): about 10 fold | IC50 (GSK3β [8]): 0.015 µM | AGS incidence, chronic dosing (Fmr1^−/y mice [1]; Fmr1^−/y mice): has no effect on AGS incidence | AGS incidence, acute dosing (Fmr1^−/y mice [1]; [18]): no significant reduction in seizure activity | AGS incidence, acute dosing (Fmr1^−/y mice [1]; wild-type mice, 30 mg/kg ip): did not affect seizure incidence | basal protein synthesis (mouse hippocampal slices; [19]): had no effect | CRMP2 phosphorylation (p-CRMP2) [10]: decrease of CRMP2 phosphorylation | mGluR-dependent LTD ([11]; Fmr1^−/y hippocampal slices): but not BRD3731, blocked induction of LTD | mGluR-dependent LTD ([11]; wild-type hippocampal slices): but not BRD3731, blocked induction of LTD

[Cl-].[Li+] [lithium, lithium chloride]
NMDAR-dependent LTD [2]: reliably inhibit LTD | APP phosphorylation (T668) in dorsal hippocampus ([4]; 60 mg/kg ip twice daily): reduced APP phosphorylation | AGS protection (Fmr1^−/y mice [12]): protect Fmr1^−/y mice from AGS | AGS, daily injections over 5 days (Fmr1^−/y mice [12]): effectively reduce AGS | phosphorylation of T514 of CRMP2 in hippocampus in vivo (T514 of CRMP2): not changed | inhibition of total GSK3 protein (GSK3): < 75% | rates of cerebral protein synthesis (Fmr1^−/y mice [15]): reduces elevated rates of cerebral protein synthesis
